B1: NELF-E aptamer (parent)
chain: CCCAACGACUGCCGAGCGAGAUUACGCUUGAGCGCCCCACUGAGGAUGCCCACGGGCGAUUGGGGCACGG

This series covers variants of B1. The experiment in a line: HiTS-RAP. The following applies: with NELF-E (Drosophila). In outline: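 Aptamer DNA templates carrying a T7 promoter and ter site were sequenced on an Illumina GAIIx flowcell, then transcribed in situ by T7 RNA polymerase and halted by GST-Tus (30 minutes, 37°C). Clusters were imaged after 30-minute room-temperature equilibration with NELF-E-mOrange at 0.064 to 1000 nM in HEPES binding buffer, and only the first binding curve was used. Intensities were normalised to sequencing intensity and averaged per sequence. Kd came from weighted Hill fits, keeping fits with variance below 1,000,000.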
As to CCCAACGACGGCCGAGCGAGAUUACGCUUGAGCGCCCCACUGAGGAUGCCCACGGUCGAUUGGGGCACGG, the Kd was determined as 5.31 nM. The result for CCCAACGACGGCCGAGCGAGAUUACGCUUGAGCGCCCCACUGAGGAUGCCCACGGACGAUUGGGGCACGG reads 9.45 nM; that for CCCAACGACGGCCGAGCGAGAUUACGCUUGAGCGCCCCACUGAGGAUGCCCACGGCCGAUUGGGGCACGG, 27.1 nM; that for CCCAACGACGGCCGAGCGAGAUUACGCUUGAGCUCCCCACUGAGGAUGCCCACGGGCGAUUGGGGCACGG, 5.54 nM. The result for CCCAACGACGGCCGAGCGAGAUUACGCUUGAGCACCCCACUGAGGAUGCCCACGGGCGAUUGGGGCACGG reads 6.95 nM; that for CCCAACGACGGCCGAGCGAGAUUACGCUUGAGCCCCCCACUGAGGAUGCCCACGGGCGAUUGGGGCACGG, 13.2 nM.

CCCAACGACGGCCGAGCGAGACUACGCUUGAGCGCCCCACUGAGGAUGCCCACGGGCGAUUGGGGCACGG: the Kd amounted to 4.95 nM. The result for CCCAACGACGGCCGAGCGAGAAUACGCUUGAGCGCCCCACUGAGGAUGCCCACGGGCGAUUGGGGCACGG reads 5.58 nM; that for CCCAACGACGGCCGAGCGAGAUUACGCUUGAUCGCCCCACUGAGGAUGCCCACGGGCGAUUGGGGCACGG, 5.18 nM.

Turning to CCCAACGACGGCCGAGCGAGAUUACGCUUGACCGCCCCACUGAGGAUGCCCACGGGCGAUUGGGGCACGG, the Kd came out at 4.38 nM. The result for CCCAACGACGGCCGAGCGAGAUUACGCUUGAACGCCCCACUGAGGAUGCCCACGGGCGAUUGGGGCACGG reads 4.44 nM; that for CCCAACGACGGCCGAGCGAGAUUACGCUUGAGCGCCCCACUGAGGAUGCCCACGGGCGAUUGUGGCACGG, 10.9 nM; that for CCCAACGACGGCCGAGCGAGAUUACGCUUGAGCGCCCCACUGAGGAUGCCCACGGGCGAUUGAGGCACGG, 16.5 nM.

For CCCAACGACGGCCGAGCGAGAUUACGCUUGAGCGCCCCACUGAGGAUGCCCACGGGCGAUUGCGGCACGG, the Kd was determined as 43 nM.

For the variant CCCAACGACGGCCGAGCGAGAUUACGCUUGAGCGCCCCACUGAGAAUGCCCACGGGCGAUUGGGGCACGG, the Kd amounted to 68.6 nM. For CCCAACGACGGCCGAGCGAGAUUACGCUUGAGCGCCCCACUGAGUAUGCCCACGGGCGAUUGGGGCACGG the value was 7.35 nM; for CCCAACGACGGCCGAGCGAGAUUACGCUUGAGCGCCCCACUGAAGAUGCCCACGGGCGAUUGGGGCACGG, 45.2 nM; for CCCAACGACGGCCGAGCGAGAUUACGCUUGAGCGCCCCACUGAUGAUGCCCACGGGCGAUUGGGGCACGG, 9.69 nM. For the variant CCCAACGACGGCCGAGCGAGAUUACGCUUGAGCGCCCCACUGACGAUGCCCACGGGCGAUUGGGGCACGG, the Kd was 34.8 nM.

Consider CCCAACGACGGCCGAGCGAGAUUACGCUUUAGCGCCCCACUGAGGAUGCCCACGGGCGAUUGGGGCACGG, for which the Kd is 5.29 nM. Regarding CCCAACGACGGCCGAGCGAGAUUACGCUUGAGCGCCCCACUGAGGAUGCCCACGGGCGAUUAGGGCACGG, the Kd was found to be 16.9 nM. The result for CCCAACGACGGCCGAGCGAGAUUACGCUUGAGCGCCCCACUGAGGAUGCCCACGGGCGAUUCGGGCACGG reads 67.3 nM. For CCCAACGACGGCCGAGCGAGAUUACGCUUGAGCGCCCCACUGAGGAUGCCCACGGGCGAUUUGGGCACGG the value was 6.99 nM. The result for CCCAACGACGGCCGAGCGAGAUUACGCUUGAGCGCCCCACUGAGGAUGCCCACGGGCGAUUGGGCCACGG reads 17 nM; that for CCCAACGACGGCCGAGCGAGAUUACGCUUGAGCGCCCCACUGAGGAUGCCCACGGGCGAUUGGGACACGG, 4.82 nM. Regarding CCCAACGACGGCCGAGCGAGAUUACGCUUGAGCGCCCCACUGAGGAUGCCCACGGGCGAUUGGGUCACGG, the equilibrium dissociation constant (Kd) amounted to 6.08 nM. The result for CCCAACGACGGCCGAGCGAGAUUACGCUUGAGCGCCCCACUGAGGAUGCCCACGAGCGAUUGGGGCACGG reads 8.64 nM. The result for CCCAACGACGGCCGAGCGAGAUUACGCUUGAGCGCCCCACUGAGGAUGCCCACGCGCGAUUGGGGCACGG reads 7.54 nM.

Take CCCAACGACGGCCGAGCGAGAUUACGCUUGAGCGCCCCACUGAGGAUGCCCACGUGCGAUUGGGGCACGG: the Kd stood at 6.13 nM. On to CCCAACGACGGCCGAGCGAGAUUACGCUUGAGCGCCCCACUAAGGAUGCCCACGGGCGAUUGGGGCACGG, for which the Kd came to 42.8 nM. For CCCAACGACGGCCGAGCGAGAUUACGCUUGAGCGCCCCACUUAGGAUGCCCACGGGCGAUUGGGGCACGG the value was 23.2 nM; for CCCAACGACGGCCGAGCGAGAUUACGCUUGAGCGCCCCACUGAGGAUGCCCACGGGCUAUUGGGGCACGG, 8.62 nM; for CCCAACGACGGCCGAGCGAGAUUACGCUUGAGCGCCCCACUGAGGAUGCCCACAGGCGAUUGGGGCACGG, 12 nM. As for CCCAACGACGGCCGAGCGAGAUUACGCUUGAGCGCCCCACUGAGGAUGCCCACUGGCGAUUGGGGCACGG, the Kd came to 6.86 nM. For CCCAACGACGGCCGAGCGAGAUUACGCUUGAGCGCCCCACUGAGGAUACCCACGGGCGAUUGGGGCACGG the value was 8.83 nM; for CCCAACGACGGCCGAGCGAGAUUACGCUUGAGCGCCCCACUGAGGAUUCCCACGGGCGAUUGGGGCACGG, 6.92 nM.

Regarding CCCAACGACGGCCGAGCGAGAUUACGCUUGAGCGCCCCACUGAGGAUGCCCACGGGCGAUUGGAGCACGG, the Kd turned out to be 7.4 nM. The result for CCCAACGACGGCCGAGCGAGAUUACGCUUGAGCGCCCCACUGAGGAUGCCCACGGGCGAUUGGUGCACGG reads 7.3 nM; that for CCCAACGACGGCCGAGCGAGAUUACGCUUGAGCGCCCCACUGAGGAUGCCCACGGGCGAUUGGCGCACGG, 6.95 nM.

One may read the Kd as the free concentration of one partner at which half of the binding sites on the other are occupied at equilibrium, for simple one-to-one binding.
